High-throughput results: PubChem BioAssay, several laboratories
Most compounds without a hit are left out; they make up all but 2.8% or so of the library.
SDO1 yeast rescue = growth rescue of sdo1-depleted yeast, primary screen, S. cerevisiae, bone marrow failure model; S. cerevisiae sdo1-depleted JHY4D growth rescue, OD600 30 h; stronger effect = higher value; pdr5 snq2 efflux-pump mutant strain; z-score at 10 µM; actives 0.21% (n = 140,000); AID 817, 2007;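 active = z-score above 3 at both the 24 hr and the 30 hr optical density reads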
BB579 growth dn = growth inhibitors of yeast BB579 in restrictive medium, primary screen, yeast lifespan-shortening project, S. cerevisiae; AID 804, 2007; actives 0.51% (n = 140,000); OD615, 48 h; inhibition, % at 10 µM;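 active = inhibition above a set limit, 3 SD over the mean compound inhibition, cut at about 44% in these data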
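controls = amphotericin B 10 µg/mL, positive | assay system = DeaD yeast strain BB579 | schedule = 48 h compound exposure at 30 °C after 4 h preincubation | detection = OD615 turbidity measurement | medium = restrictive CSMM-D medium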
Yeast life ext = compounds extending yeast replicative lifespan, primary screen, S. cerevisiae, OD615; S. cerevisiae growth with nicotinamide; deaD strain in restrictive glucose medium; inhibition of the nicotinamide effect, % at 10 µM; actives 0.68% (n = 130,000); AID 775, 2007;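 active = inhibition above a set limit, placed 3 SD over the median of all compounds, cut at about 26% in these data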
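Assay system: engineered S. cerevisiae DeaD replicative-lifespan strain, galactose-grown log-phase cells; Buffer or medium: CSMM-D glucose medium, restrictive; Probe or stimulus: nicotinamide 1.5 mM; Compound: single dose 10 µM compound, 0.25% DMSO; Schedule: 4 h preincubation then 48 h treatment at 30 °C; Technique: OD615 measurement.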
HCT116 PTEN-null = growth suppression of PTEN-null HCT116, primary screen, cell-based, CellTiter-Glo; HCT116 PTEN-null viability, 60 h; stronger effect = lower value; actives 1.2% (n = 140,000); viability, % at 10 µM;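 active = viability at or below a set limit, 4 SD under the median of all tested compounds, cut at about 3.7% in these data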;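 note: PTEN knockout HCT116 line with beta catenin targeted HCT116 as companion control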
HCT116 bCat-KO = primary screen for growth suppressors in beta-catenin knockout HCT116 cells (colon tumor, human); actives 1.5% (n = 140,000); AID 818, 2007; viability, % at 10 µM; HCT116 beta-catenin knockout viability, CellTiter-Glo, 60 h; stronger effect = lower value;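 active = viability at or under a set limit, the compound median less 4 SD, cut at about 6% in these data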
A number is an active result; n = inactive; x = no result given.

SMILES	SDO1 yeast rescue	BB579 growth dn	Yeast life ext	HCT116 PTEN-null	HCT116 bCat-KO
O=C(CSc1nnc(-c2ccccc2Cl)o1)Oc1ccc(Br)cc1	n	n	x	0.7	0.9
Cc1nc(-n2[nH]c3c(c2=O)CCCC3)[nH]c(=O)c1Cc1ccccc1	n	n	n	3.2	5.3
Cc1cccc(C(=O)Nc2cccc(OC(=O)c3cccc(C)c3)c2)c1	n	n	n	n	n
Cc1nc(SC(C(=O)c2ccccc2)c2ccccc2)nc2ccccc12 (stereo not drawn)	n	n	n	n	n
CCC(=O)Nc1nc(-c2ccccc2)ns1	n	n	x	n	n
O=C(CCS(=O)(=O)c1ccccc1)Nc1nc2c(s1)COc1ccccc1-2	n	n	n	1.8	3.1
O=C(NCc1ccccn1)c1c(O)c2cccc3c2n(c1=O)CC3	n	n	n	0.6	0.9
Cc1ccsc1/C=C/c1ccc2cccc(O)c2n1	n	n	n	n	5.0
CCOc1ccc2c(c1)-c1c(ssc1=S)C(C)(C)N2C	n	n	39.5	n	n
Oc1c(Br)cc(Br)cc1C=Nc1ccc2c(c1)OCO2	n	97	n	n	n
Cc1nn(-c2ccccc2)c(C)c1NC(=O)COc1ccc(Br)cc1Cl	n	n	n	n	n
C=CCn1c(SCCN2C(=O)c3ccccc3C2=O)nc2scc(-c3ccccc3)c2c1=O	n	n	n	n	n
Cc1ccc(-c2cc(C(=O)NCc3ccccn3)c3ccccc3n2)cc1C	n	n	n	1.9	3.4
O=C(CSc1cnc2ccccc2n1)c1ccc(F)cc1	n	n	n	n	n
Oc1ccc(/C=N/Nc2nccnc2Cl)c(O)c1	n	n	n	n	4.5
Cc1cc(C)c(S(=O)(=O)/N=C2/C=C(Sc3ncn[nH]3)C(=O)c3ccccc32)cc1C	n	n	n	n	3.1
O=S(=O)(Cc1ccccc1)NCc1cccnc1	n	44.8	n	n	n
Cc1cc(/C=N/n2cnnc2)c(C)n1-c1ccc(Cl)cc1	n	n	n	n	n
Cc1cc(=O)[nH]c(-n2nc(C)cc2C)n1	n	81.0	n	n	n
CC1=CS(=O)(=O)CC1Sc1nc2ccccc2[nH]1 (stereo not drawn)	n	n	68.2	n	n
CCCCN(CC)C(=O)Cn1cnc2ccc(S(=O)(=O)N3CCC(C)CC3)cc2c1=O	n	n	n	n	n
CSc1ccc(S(=O)(=O)NCc2ccccc2Cl)cc1	n	n	n	n	n
Oc1[nH]c2c(Cl)cc(Cl)cc2c1N=NC(=S)NCC1CCCO1 (stereo not drawn)	n	n	n	0.5	1.4
CCCCCCn1c(CN2CCCCC2C)nc2c1c(=O)n(C)c(=O)n2C (stereo not drawn)	n	n	x	n	6.0
O=CNc1ccc(S(=O)(=O)NCc2ccccc2)cc1	n	n	n	n	n
SMILES	SDO1 yeast rescue	BB579 growth dn	Yeast life ext	HCT116 PTEN-null	HCT116 bCat-KO
CC(=O)c1ccc(NC(=O)C(=O)c2cn(CC(=O)N3CCCCC3)c3ccccc23)cc1	n	n	n	n	n
CCn1c(/C=C/Nc2ccccc2)[n+](CC)c2cc(Cl)c(Cl)cc21	n	n	n	1.3	1.5
COc1ccc(C2C3=C(Nc4ncnn42)c2ccccc2CCC3)cc1 (stereo not drawn)	n	n	n	n	n
O=C(Nc1ccc([N+](=O)[O-])cc1)Nc1nc(-c2ccc(Cl)s2)cs1	n	n	n	1.2	1.5
CC(C)Cc1nc2oc3c(Cl)ncnc3c2c2c1CCC2	n	n	n	0.8	0.9
N#Cc1c(NC(=O)c2cnccn2)sc2c1CCCC2	n	n	n	n	n
Cc1cccc(/C=N/n2c(C)cc(C)c(C#N)c2=O)c1	n	n	x	n	n
COc1ccc(C(C(=O)NC2CCCCC2)N(C(=O)CCl)c2ccc(OC)cc2)cc1 (stereo not drawn)	n	n	n	0.8	1.4
CCCCCCNC(=O)c1c(O)c2cccc3c2n(c1=O)CCC3	n	n	n	n	n
CC(C)Oc1ccccc1/C=N/Nc1ccccc1[N+](=O)[O-]	n	n	n	n	n
C#CC[N+](C)(C)C(C#Cc1ccccc1)CC=C (stereo not drawn)	n	n	n	n	n
Cc1ccc(C)c(NC(=O)Cn2nc(C(F)(F)F)cc2C2CC2)c1	n	n	n	n	5.3
Fc1ccc(-c2ccc(/C=N\n3cnnc3)o2)cc1Cl	n	n	n	n	n
O=C(c1ccccc1)N1CCN(c2ncnc3c2cnn3-c2ccccc2)CC1	n	n	n	n	n
COc1cccc(CNCCc2c[nH]c3ccccc23)c1OCc1ccc(F)cc1	n	n	n	1.2	1.4
COc1ccccc1C(=O)N/N=C(\C)c1ccc(NC(=O)C2CC2)cc1	n	n	n	n	n
CN1/C(=C/C(=O)c2nc(S(C)(=O)=O)ncc2Cl)C(C)(C)c2ccccc21	n	n	n	2.6	2.0
CCOC(=O)c1c(NC(=S)NC(=O)c2ccc(Cn3cc(Cl)cn3)o2)sc2c1CCC(C)C2 (stereo not drawn)	n	n	n	1.5	1.9
CCCn1c(CN2CCCCC2C)nc2c1c(=O)n(C)c(=O)n2C (stereo not drawn)	n	n	n	n	n
Cc1ccc2nc(-c3ccc(NS(=O)(=O)c4ccc(F)c(F)c4)cc3)sc2c1	n	68	n	n	n
COC(=O)c1nn(C23CC4CC(CC(C4)C2)C3)c2c1C(=O)N(c1ccc(Br)cc1)C2=O	n	n	n	n	n
CS(=O)(=O)N(Cc1ccc(Cl)cc1)c1ccc(C(=O)N/N=C/c2cc3ccccc3nc2Cl)cc1	n	n	n	n	n
CCN(Cc1cc(=O)n2ccsc2n1)c1cccc2ccccc12	n	n	n	n	n
O=[N+]([O-])c1ccc(O)c(C=Nc2ccc3c(c2)OCCO3)c1	n	n	n	n	n
Cc1[nH]nc(-c2ccc(O)cc2O)c1Oc1ccccc1	n	n	n	n	n
Cc1cc(C)n(-c2nc(Nc3ccccc3)nc(-n3nc(C)cc3C)n2)n1	n	n	n	n	n
Cc1ccc(/C=C/C(=O)Nc2nc3ccccc3[nH]2)cc1	n	n	n	n	n
O=C(Nc1ccc(Cl)c(Cl)c1)Nc1nnc(CSc2ccccc2)s1	n	n	n	2.6	2.2
